20 compounds from ChEMBL document CHEMBL3822412, “Exploiting Protein Conformational Change to Optimize Adenosine-Derived Inhibitors of HSP70” (J Med Chem, 2016) can be followed below.

The test concerns the target Heat shock cognate 71 kDa protein (Homo sapiens, UniProt P11142). The experiment in a line: Binding affinity to human truncated HSC70 NBD (1 to 381 residues) by SPR analysis. The procedure, abridged: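 Human HSC70-NBD (residues 1-381) amine-coupled to a CM5 chip to ~5000 RU, with 750 µM ADP present during coupling. Running buffer PBS pH 7.4 with 0.05% Tween20 and 5% DMSO. Eight-point dose response over 50–2000, 5–200 or 0.0625–2.5 µM. Flow 30 µL/min, 60 s injection, 120 s dissociation, no regeneration, unmodified reference cell. KD taken from equilibrium binding curves fitted to a 1:1 model. Geometric mean ± SEM, n≥3.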
Background: In SPR one partner is held on a chip, and binding of the other changes the refractive index at the surface.

SMILES strings stand for the structures.

Sequence of Heat shock cognate 71 kDa protein (P11142 whole entry, the tested form may be a part): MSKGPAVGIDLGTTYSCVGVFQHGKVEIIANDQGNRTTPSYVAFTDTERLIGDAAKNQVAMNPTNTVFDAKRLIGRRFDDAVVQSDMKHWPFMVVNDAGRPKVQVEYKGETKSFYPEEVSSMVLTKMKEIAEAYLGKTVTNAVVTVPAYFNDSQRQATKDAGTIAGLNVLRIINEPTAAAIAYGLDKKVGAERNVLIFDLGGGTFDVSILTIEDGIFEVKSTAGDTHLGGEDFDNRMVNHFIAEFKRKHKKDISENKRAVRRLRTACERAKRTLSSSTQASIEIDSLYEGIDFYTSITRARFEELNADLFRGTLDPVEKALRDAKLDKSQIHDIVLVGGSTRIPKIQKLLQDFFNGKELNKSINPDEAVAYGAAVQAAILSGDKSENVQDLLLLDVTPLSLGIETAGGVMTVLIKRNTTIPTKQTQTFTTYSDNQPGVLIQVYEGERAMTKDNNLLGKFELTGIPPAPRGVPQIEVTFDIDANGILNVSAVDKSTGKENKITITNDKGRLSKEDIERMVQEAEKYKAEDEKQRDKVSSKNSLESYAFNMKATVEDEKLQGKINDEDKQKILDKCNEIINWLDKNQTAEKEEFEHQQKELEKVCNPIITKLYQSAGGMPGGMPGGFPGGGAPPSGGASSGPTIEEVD

As to `CNc1c(C(N)=O)c2c(N)ncnc2n1[C@@H]1O[C@H](CO)[C@@H](O)[C@H]1O`, where the note is “read-out: Kd”, the Kd was 30 µM. Same read-out and setting: for `Nc1ncnc2c1ncn2[C@@H]1O[C@H](COP(=O)(O)OP(=O)(O)O)[C@@H](O)[C@H]1O` [ADENOSINE DIPHOSPHATE] the value was 0.32 µM; for `Nc1ncnc2c1nc(NCc1ccccc1)n2[C@@H]1O[C@H](CO)[C@@H](O)[C@H]1O`, 1.4 µM; for `Cc1ccc(CNc2nc3c(N)ncnc3n2[C@@H]2O[C@H](CO)[C@@H](O)[C@H]2O)cc1`, 0.3 µM. As to `COc1nc2c(N)ncnc2n1[C@@H]1O[C@H](CO)[C@@H](O)[C@H]1O`, where the note is “read-out: Kd”, the Kd is more than 1000 µM. Still for that read-out and setting: for `C[C@H]1O[C@@H](n2cnc3c(N)ncnc32)[C@H](O)[C@@H]1O` [5'-Deoxyadenosine] the value was 130 µM; for `CNc1nc2c(N)ncnc2n1[C@@H]1O[C@H](C)[C@@H](O)[C@H]1O`, 27 µM. Same read-out and setting: for `Nc1ncnc2c1nc(NCc1ccc(Cl)cc1)n2[C@@H]1O[C@H](CO)[C@@H](O)[C@H]1O` the value was 0.28 µM; for `CNc1nc2c(N)ncnc2n1[C@@H]1O[C@H](CO)[C@@H](O)[C@H]1O`, 17 µM; for `CN(C)c1nc2c(N)ncnc2n1[C@@H]1O[C@H](CO)[C@@H](O)[C@H]1O`, more than 1000 µM. The same measure, in the same setting: for `CNc1c(C#N)c2c(N)ncnc2n1[C@@H]1O[C@H](CO)[C@@H](O)[C@H]1O` the value was 3.3 µM; for `Nc1ncnc2c1nc(NCc1ccc3ncccc3c1)n2[C@@H]1O[C@H](CO)[C@@H](O)[C@H]1O`, 0.72 µM; for `Nc1ncnc2c1nc(NCc1ccc(Cl)c(Cl)c1)n2[C@@H]1O[C@H](CO)[C@@H](O)[C@H]1O`, 3.5 µM. Turning to `NC(=O)c1cn([C@@H]2O[C@H](CO)[C@@H](O)[C@H]2O)c2ncnc(N)c12` [SANGIVAMYCIN], the Kd (read-out: pKd (converted)) is 3.24 µM.

On to `N#Cc1cn([C@@H]2O[C@H](CO)[C@@H](O)[C@H]2O)c2ncnc(N)c12` [TOYOCAMYCIN], for which the Kd (read-out: pKd (converted)) was 91.2 µM. For the compound `Nc1ncnc2c1ncn2[C@@H]1O[C@H](CO)[C@@H](O)[C@H]1O` [ADENOSINE], where the note is “read-out: Kd”, the Kd came to 110 µM. Same read-out and setting: for `N#Cc1c(NCc2ccccc2)n([C@@H]2O[C@H](CO)[C@@H](O)[C@H]2O)c2ncnc(N)c12` the value was 2.8 µM. Still for that read-out and setting: for `Nc1ncnc2c1nc(NCc1ccc(F)cc1)n2[C@@H]1O[C@H](CO)[C@@H](O)[C@H]1O` the value was 0.46 µM.

On to `Nc1ncnc2c1nc(N)n2[C@@H]1O[C@H](CO)[C@@H](O)[C@H]1O`, for which the Kd (read-out: Kd) turned out to be 7 µM.

For the compound `Nc1ncnc2c1ccn2[C@@H]1O[C@H](CO)[C@@H](O)[C@H]1O` [TUBERCIDIN], the Kd (read-out: pKd (converted)) is 28.2 µM.
